Screening results from PubChem BioAssay.
Autophagy mod – alters autophagy in cells; MEF GFP-LC3 puncta imaging; test concentration mostly 10 µM; calls only at 10 µM (by protocol); actives 0.98% (n = 190,000); AID 463193;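 active = percentage of spot-positive cells more than 3 SD above its plate mean, without a fluorescence outlier flag or 80% toxicity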
MT stabilize HCS – stabilizes microtubules in HeLa cells; HeLa tubulin immunostaining HCS, 24 h; share of cells brighter than vehicle mean+2SD; AID 2205; % tubulin-high responders, % at 10 µM; actives 0.83% (n = 200,000);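 active = plate Z-score above 3 for both tubulin-high and condensed-nucleus cell shares, with cell loss under 80%, at 10 µM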;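 note: anti alpha tubulin signal scored within the nucleus-defined area of each cell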
CHOP inhibitor – CHOP inhibition in unfolded protein response. AID 2732. actives 3.8% (n = 220,000). CHO-K1 CHOP-promoter luciferase, tunicamycin-induced, 15-18 h. inhibition, % at 10 µM;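 active = compounds that reduced the stress-induced luciferase reporter signal by more than about 70% of percent inhibition, limit read from the data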
L major viab – inhibitors of Leishmania major promastigote growth | Leishmania major promastigotes, resazurin fluorescence viability | AID 1063 | inhibition, % at 10 µM | actives 9% (n = 200,000); in the data active = inhibition above about 50%;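 note: promastigotes grown with compound for 44 hours at 28 °C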
b-catenin transl – modulators of beta-catenin nuclear translocation; HeLa beta-catenin nuclear translocation, immunofluorescence imaging; nuclear translocation activity, % at 5 µM; actives 0.3% (n = 190,000); AID 1665;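 active = nuclear translocation activity above 50% at 5 µM, with a well cell count of 50 or more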;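 note: per-cell ratio of nuclear to cytoplasmic median beta-catenin stain intensity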
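Signal – beta-catenin immunofluorescence imaging with DAPI · Test system – human HeLa cell line · Dosing – 5 µM primary single dose, 0.1% DMSO, 0.02–20 µM confirmation series · Measure – % activation, nuclear-to-cytoplasmic median beta-catenin signal ratio per cell · Incubation – 24 h compound exposure at 37°C, 5% CO2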
Dynein transport – dynein cargo transport inhibition | 3617.4 mouse cells, GR-EGFP nuclear translocation imaging; test concentration mostly 20 µM; stimulated with dexamethasone, 1 µM; hits give low values | z-score, hits read low | actives 0.47% (n = 220,000) | AID 1381;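 active = plate z-score of nuclear minus cytoplasmic receptor signal below a set negative limit, without overly bright fluorescence or cell loss, cut at about -3.5 in these data, passing the limit was not always enough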;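 note: z-score of nuclear minus cytoplasmic ring GR-EGFP intensity difference per well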
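Buffer or medium: tet-free, stripped-serum medium; reagent: dexamethasone at 1.0 µM final, 30 min; incubation: 48 h induction, 1 h compound, 30 min dex at 37 °C; measured by: formaldehyde fixation, Hoechst nuclear stain, 10x automated fluorescence imaging; read-out: nuclear-to-cytoplasmic GR-EGFP distribution per well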
Numbers stand for hits; – = inactive; · = no result shown; + = active, no number. Compounds with a hit are over-represented: about 12% of the library has one in this group of screens.

SMILES	Autophagy mod	MT stabilize HCS	CHOP inhibitor	L major viab	b-catenin transl	Dynein transport
Cc1ccc(S(=O)(=O)Nc2cccc(NC(=O)CN3CCCCC3)c2)cc1	–	–	–	–	–	–
Cc1cc(C)c2c(NC(=S)NC(=O)c3ccccc3)n[nH]c2n1	–	–	–	–	–	–
C=C(C(=O)c1ccccc1)C(C)CC(=O)c1ccccc1 (centres undefined)	–	–	–	86	–	–
CC(C)OC(=O)CN1CCN(C2c3ccccc3-c3ccccc32)CC1	–	–	–	–	–	–
O=C(Oc1cccc([N+](=O)[O-])c1)c1cc(-c2ccccc2)nc2ccccc12	–	–	–	–	–	–
COc1ccc(-c2nn(-c3ccccc3)cc2/C=N/Nc2cccc(C(=O)O)c2)cc1	–	–	–	–	–	–
CC1CCCCN1CC(=O)Nc1ccc(N2CCCCCC2)cc1 (centres undefined)	–	–	–	–	–	–
Cc1ccc(Cn2nc(C)c(NC(=O)c3cc(C)no3)c2C)cc1	–	–	–	–	·	–
CCOc1ccc(-c2csc(/C(C#N)=C\c3ccc(O)c([N+](=O)[O-])c3)n2)cc1	–	–	94	–	–	–
COc1ccc(C(c2nnnn2C2CCCCC2)N2CCN(c3ccccc3)CC2)cc1 (centres undefined)	–	–	·	84	–	–
COc1ccc(OCC(O)CN2CCN(c3ccc(Cl)cc3)CC2)cc1 (centres undefined)	·	·	–	·	–	–
COc1ccc(N=Cc2c(O)ccc3ccccc23)cc1	–	–	80	–	–	–
O=C(N/N=C1\CCCc2ccccc21)c1ccccc1Cl	–	–	–	88	–	–
Fc1ccc(CSc2nnc(-c3cccnc3)o2)cc1	–	–	–	–	–	–
CC(C)CCOc1ccc(Cl)cc1CN1CCOCC1	–	–	83	89	–	–
CC(=O)NC1C(c2nc3ccccc3s2)=C(c2ccccc2)C(=O)N1c1ccc(C)cc1 (centres undefined)	–	–	–	97	·	–
c1ccc(Cn2nnnc2C(c2cccnc2)N2CCN(C3CCCCC3)CC2)cc1 (centres undefined)	–	–	–	–	–	–
O=C(O)C1C2C=CC(C3CC23)C1C(=O)N1CCc2ccccc21 (centres undefined)	–	–	–	–	–	–
CC(=O)c1cccc(NC(=O)C=C(C)C)c1	–	–	–	97.7	–	–
O=C(Nc1ccc(NC(=O)C2CCCCC2)nc1)c1ccco1	–	–	–	86	–	–
CN(CCc1cn[nH]c1)Cc1nc(Cc2ccccc2)no1	–	–	–	–	–	–
CCc1cccc(CC)c1NC(=O)/C(C#N)=C/c1ccccc1C(F)(F)F	–	–	84	97	–	–
Nc1c(S(=O)(=O)c2cccs2)c2nc3ccccc3nc2n1Cc1cccs1	–	–	–	–	·	–
O=c1c2ccc([N+](=O)[O-])cc2ncn1CCOc1cccc(Br)c1	+	–	–	–	–	–
COC(=O)C1=C(C)N(c2cc(C)cc(C)c2)/C(=C/c2ccco2)C1=O	–	–	–	–	–	–
SMILES	Autophagy mod	MT stabilize HCS	CHOP inhibitor	L major viab	b-catenin transl	Dynein transport
Cc1c(NC(=S)NC(=O)c2cc3ccccc3o2)c(=O)n(-c2ccccc2)n1C	–	–	–	53	–	–
CCCCn1c(SCC(=O)N2CCCC2)nc2cc(S(N)(=O)=O)ccc21	–	–	–	–	–	–
CCn1c(N2CCN(S(=O)(=O)c3ccc(F)cc3)CC2)nc2ccccc21	–	–	–	–	–	–
O=c1c2ccccc2c(C=Nc2ccc(O)cc2)c(O)n1Cc1ccccc1	·	·	93	·	–	–
OC(COc1ccc2c(c1)CCC2)CN1CCN(c2ccccc2F)CC1 (centres undefined)	–	–	–	74	–	–
CC1CN(c2nc(-c3ccc(Br)cc3)nnc2-c2ccccc2)CC(C)N1 (centres undefined)	–	–	–	90	·	–
Cc1nn(Cc2ccc(Cl)c(Cl)c2)c(C)c1NC(=O)c1cc(CC(C)C)on1	–	–	92.9	–	–	–
CCNC1=C(Cl)C(=O)c2ccccc2C1=O	–	–	–	–	·	–
CN1CCN(c2ccc(Cl)cc2NC(=O)c2cccc(S(=O)(=O)N(C)C)c2)CC1	–	–	–	99	·	–
O=C1CC(NNc2ccccc2)C(=O)N1c1ccccc1 (centres undefined)	–	–	–	62	–	–
O=C(CSc1nc2ccccc2n1Cc1ccccc1)N/N=C/c1ccco1	–	–	–	50.3	–	–
CC(=O)c1c(C(C)=O)c(C)n(-c2ccc(C)c(NC(=O)c3ccccc3Cl)c2)c1C	–	–	–	53	–	–
Cn1c(=O)n(C)c2cc(S(=O)(=O)NCCO)ccc21	–	–	–	–	–	–
Cn1cc(C(=O)NCN2CCCCC2)c2ccccc21	–	–	–	–	·	–
COC(=O)c1cc(OC)c(OC)cc1NC(=S)N1CCC(C(N)=O)CC1	–	–	–	–	–	–
Cc1ccc(-c2ccc(=O)n(CC(=O)NCc3ccc(F)cc3)n2)cc1	–	–	–	–	–	–
CCNc1nc(Sc2ccc(C)cc2)cc(C(F)(F)F)n1	–	–	87	–	·	–
COc1ccc(C(=O)NC(=S)NNC(=O)c2cnccn2)cc1OC	–	–	–	100.3	–	–
CCN(CC)S(=O)(=O)c1ccc(Cl)c(NC(=O)c2cc(Cl)cc(Cl)c2)c1	–	–	89.4	–	–	–
Cc1cccc(CCNC(=O)c2cc(=O)[nH]c3ccc(Br)cc23)c1	–	–	73	–	–	–
CN(C)CC1CCCCC1OC(=O)c1ccc(Cl)cc1 (centres undefined)	–	–	–	57	–	–
O=S(=O)(c1cccc(F)c1)N1CCN(C(=S)NCc2ccccc2)CC1	–	–	–	–	–	–
CCC(C)NCCCOc1ccc([N+](=O)[O-])cc1 (centres undefined)	–	–	–	–	–	–
CC(=O)OCC1(C)CN(c2ccccc2)N(C(=O)c2ccc(F)cc2)C1=O (centres undefined)	–	–	–	–	–	–
COc1ccc(OC)c(N/C(=N/c2nc(C)cc(C)n2)NC(C)=O)c1	·	·	–	·	–	–
c1ccc(C2C/C(=N\N3CCOCC3)c3ccccc3O2)cc1 (centres undefined)	–	–	–	–	–	–
CC(C)(C)NCCOc1ccc2ccccc2c1	–	–	–	–	–	–
